The text below walks through data of ChEMBL document CHEMBL4725343, “Medicinal Chemistry Optimization of a Diaminopurine Chemotype: Toward a Lead for Trypanosoma brucei Inhibitors” (J Med Chem, 2020).

Data set [1] in a line: Distribution coefficient between octanol and aqueous buffer, logD of the compound in pH 7.4 buffer by UPLC-MS-based shake flask method. As to conditions: octanol/water. The class given is physicochemical.
Data set [2] can be described thus: Apparent permeability across basolateral to apical side in human Caco2 cells after 2 hrs. The class given is ADME, cell-based. As to conditions: caco-2, 2 h.
Data set [3] is described as follows: AUC(0 to t) in ABT-treated NMRI mouse at 30 mg/kg, ip measured up to 6 hrs on day 1 by LC-MS/MS analysis. More on the design: route intraperitoneal, dose 30 mg/kg/day, time <=6. As to conditions: in vivo. The class given is ADME, organism-based. In a few lines: (§1)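 Uninfected female NMRI mice (n=3), oral 1-aminobenzotriazole 50 mg/kg/day 1 h before each ip dose of 30 mg/kg/day (0.2 mL; vehicle 4% DMSO, 20% Captisol). Blood sampled at 0.5, 2, 4 and 6 h on day 1. Samples processed by liquid–liquid extraction with nifedipine internal standard, then LC-MS/MS.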

Data set [4] is described as follows: Tmax in NMRI mouse at 10 mg/kg, ip measured up to 6 hrs on day 1 by LC-MS/MS analysis. As to conditions: in vivo. Type of data set: ADME, organism-based. The method in brief:
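Uninfected female NMRI mice given 10 mg/kg ip at 10 mL/kg in 1% DMSO/99% of 20% (w/v) SBEβ-CD in water, n=3. Tail-vein blood collected into K2EDTA at 0.0833–24 h and diluted 1:1 with water. Extracted with internal standard nifedipine and quantified by LC-MS/MS.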

Data set [5] is described as follows: AUC(0 to t) in ABT-treated NMRI mouse infected with Trypanosoma brucei brucei STIB795 at 30 mg/kg, ip measured up to 6 hrs on day 1 by LC-MS/MS analysis. As to conditions: in vivo. Type of data set: ADME, organism-based. Also on record: route intraperitoneal, dose 30 mg/kg/day, time <=6. In a few lines: (§2)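 Female NMRI mice infected ip with 10^4 bloodstream T. b. brucei STIB795 in TDB glucose. Dosing began day 3 after infection with parasitemia confirmed (n=3): oral ABT 50 mg/kg 1 h before ip 30 mg/kg (0.2 mL; 4% DMSO, 20% Captisol). Blood taken at 0.5, 2, 4, 6 h on day 1, extracted with nifedipine internal standard, LC-MS/MS.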

A short description of data set [6]: AUC in NMRI mouse at 10 mg/kg, ip measured up to 6 hrs on day 1 by LC-MS/MS analysis. Type of data set: ADME, organism-based. More on the design: route intraperitoneal, dose 10 mg/kg. As to conditions: in vivo. In a few lines: (§3)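 Female NMRI mice, uninfected, single ip dose 10 mg/kg at 10 mL/kg in 1% DMSO/99% of 20% (w/v) SBEβ-CD (Captisol) in water. Tail-vein blood into K2EDTA at 0.0833, 0.25, 0.5, 1, 2, 4, 6, 8 and 24 h. Blood diluted 1:1 in water, liquid–liquid extraction with nifedipine internal standard, LC-MS/MS.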

The nature of data set [7]: AUC (0 to t) in NMRI mouse at 10 mg/kg, ip measured up to 6 hrs on day 1 by LC-MS/MS analysis. The class given is ADME, organism-based. Also on record: route intraperitoneal, dose 10 mg/kg. To be noted: in vivo. In a few lines:
as §3

Data set [8] can be described thus: Cmax in ABT-treated NMRI mouse infected with Trypanosoma brucei brucei STIB795 at 30 mg/kg, ip measured up to 6 hrs on day 1 by LC-MS/MS analysis. Type of data set: ADME, organism-based. More on the design: route intraperitoneal, dose 30 mg/kg/day, time <=6. To be noted: in vivo. In a few lines:
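Female NMRI mice were infected ip with 10^4 bloodstream-form T. b. brucei STIB795. From day 3 they received ABT 50 mg/kg/day 1 h before ip dosing at 30 mg/kg/day (n=3), in a vehicle of 4% DMSO and 20% Captisol, for 5 days. Blood was sampled at 0.5, 2, 4 and 6 h on day 1. Quantitation was by LC-MS/MS after liquid–liquid extraction with nifedipine as internal standard.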

Data set [9] is described as follows: Apparent permeability across basolateral to apical side in human Caco2 cells assessed as drug recovery after 2 hrs. Type of data set: ADME, cell-based. As to conditions: caco-2, 2 h.
A short description of data set [10]: Apparent permeability across apical to basolateral side in human Caco2 cells after 2 hrs. Type of data set: ADME, cell-based. To be noted: caco-2, 2 h.
Data set [11] in a line: Tmax in ABT-treated NMRI mouse at 30 mg/kg, ip measured up to 6 hrs on day 1 by LC-MS/MS analysis. To be noted: in vivo, dose 30 mg/kg/day. Type of data set: ADME, organism-based. In a few lines: (§4)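 Female NMRI mice, infected with STIB795 or uninfected, pretreated with ABT 50 mg/kg po 1 h before 30 mg/kg ip. Vehicle 4% DMSO, 20% Captisol. Tail blood taken at 0.5, 2, 4 and 6 h on day 1 and diluted with water. Liquid–liquid extraction with nifedipine internal standard, then LC-MS/MS.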

Data set [12] can be described thus: Cmax in ABT-treated NMRI mouse at 30 mg/kg, ip measured up to 6 hrs on day 1 by LC-MS/MS analysis. Type of data set: ADME, organism-based. As to conditions: in vivo. Also on record: route intraperitoneal, dose 30 mg/kg/day, time <=6. In a few lines:
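Female NMRI mice, uninfected (n=3), were given ABT 50 mg/kg/day 1 h before each ip dose of 30 mg/kg/day, in a vehicle of 4% DMSO and 20% Captisol, as a 0.2 mL injection. Blood was sampled at 0.5, 2, 4 and 6 h on day 1. Samples underwent liquid–liquid extraction with nifedipine as internal standard, followed by LC-MS/MS.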

A short description of data set [13]: AUC in ABT-treated NMRI mouse infected with Trypanosoma brucei brucei STIB795 at 30 mg/kg, ip measured up to 6 hrs on day 1 by LC-MS/MS analysis. Type of data set: ADME, organism-based. Also on record: route intraperitoneal, dose 30 mg/kg/day, time <=6. As to conditions: in vivo. The method in brief: as §2
Data set [14] can be described thus: Cmax in NMRI mouse at 10 mg/kg, ip measured up to […]rs on day 1 by LC-MS/MS analysis. The class given is ADME, organism-based. Also on record: route intraperitoneal, dose 10 mg/kg. To be noted: in vivo. The method in brief: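 Female NMRI mice, uninfected (n=3), received a single ip dose of 10 mg/kg at 10 mL/kg, in 1% DMSO/99% of 20% (w/v) SBEβ-CD in water. Tail-vein blood was collected into K2EDTA at 0.0833 to 24 h and diluted with an equal volume of water. Samples underwent liquid–liquid extraction with nifedipine as internal standard, followed by LC-MS/MS.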

Data set [15] can be described thus: Apparent permeability across apical to basolateral side in human Caco2 cells assessed as drug recovery after 2 hrs. Type of data set: ADME, cell-based. To be noted: caco-2, 2 h.
Data set [16] can be described thus: AUC in ABT-treated NMRI mouse at 30 mg/kg, ip measured up to 6 hrs on day 1 by LC-MS/MS analysis. The class given is ADME, organism-based. More on the design: route intraperitoneal, dose 30 mg/kg/day, time <=6. To be noted: in vivo. The method in brief: as §1
A short description of data set [17]: Tmax in ABT-treated NMRI mouse infected with Trypanosoma brucei brucei STIB795 at 30 mg/kg, ip measured up to 6 hrs on day 1 by LC-MS/MS analysis. As to conditions: in vivo, dose 30 mg/kg/day. The class given is ADME, organism-based. The method in brief:
as §4

In [1], `FC(F)(F)CNc1nc(Nc2ccsc2)nc2[nH]cnc12` showed a logD of 3.1.

On to `Cn1nccc1Nc1nc(NCC(F)(F)F)c2nc[nH]c2n1`, for which the Papp in [2] is 44 10^-6 cm/s; in [10], 5.8 10^-6 cm/s. The AUCt in [3] came to 51799 ng·h/mL; in [5] it was 77666 ng·h/mL; in data set [7] it was 5340 ng·h/mL. The Tmax in data set [4] turned out to be 15 min; in data set [11], 30 min; in data set [17], 30 min. Moreover, the AUC is 5350 ng·h/mL in data set [6], 83443 ng·h/mL in data set [13] and 52521 ng·h/mL in data set [16]. In addition, the results for the Cmax in data set [8], in data set [12] and in [14] were 17267 ng/mL, 15767 ng/mL and 11.8 µM, respectively. The values for the Drug recovery in data set [9] and in data set [15] were 102% and 87%, respectively. In data set [1], this compound returned a logD of 1.9.
